The record followed here is ChEMBL document CHEMBL3046551, “Design, synthesis, and particular biological behaviors of chain-opening nitromethylene neonicotinoids with cis configuration” (2012).

What all share (format): functional
Test [1] has as its system Aphis craccivora. In words: Insecticidal activity against adult Aphis craccivora (cowpea aphid) assessed as […] activity at 500 mg/l after 24 hr. In short, it runs like this: (§1)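 Apterous adult aphids (40−60 per horsebean seedling) on seedlings dipped 5 s in DMF stock diluted with water containing Triton X-100 (0.1 mg L⁻¹); series concentrations 500.0, 250.0, 125.0 mg L⁻¹ and others. Held at 25 ± 1 °C, 50% RH. Triton water served as control. Mortality scored at 24 h, three repetitions, corrected, probit analysis.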

The test system of a further test is Empoasca. Description: Insecticidal activity against Empoasca (Green Leafhopper).
The subject of test [2] is Aphis craccivora. In words: Insecticidal activity against adult Aphis craccivora (cowpea aphid) assessed as […] activity after 24 hr. The method in brief: as §1
The test system of test [3] is Aphis craccivora. In words: Repellent activity against adult Aphis craccivora (cowpea aphid) at 500 mg/l. The method in brief: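 Y-tube olfactometer choice test. Aphid-free horsebean seedlings were dipped 5 s in DMF-dissolved compound diluted in water with Triton X-100 (0.1 mg L⁻¹) and dried. Treated and control seedlings were placed in opposite arms, and apterous adults were introduced into the third arm. The olfactometer was covered with black cloth at 25 ± 1 °C, 50% RH. Adults per arm were counted after 1 h; three repeats.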

By mortality is commonly meant the share of the test organisms that died. For `CCOC1CCC([N+](=O)[O-])=C(N(CC)Cc2ccc(Cl)nc2)N1C` (stereo unspecified), the mortality at 500 µg/mL with Aphis craccivora [1] came to 17.7%.

Turning to `N/C(=C\[N+](=O)[O-])NCc1ccc(Cl)nc1`, in the test with Empoasca, the LC95 is listed as more than 200 ppm.

As to `CCC1CC(OC(C)C)N(C)C(NCc2ccc(Cl)nc2)=C1[N+](=O)[O-]` (stereo unspecified), the mortality at 500 µg/mL in the test on Aphis craccivora [1] is 83.6%. For the molecule `CCOC1CC(C)C([N+](=O)[O-])=C(NCc2ccc(Cl)nc2)N1CC` (stereo unspecified), in the test on Aphis craccivora [1], the mortality at 500 µg/mL was determined as 85.2%. Turning to `CCCOC1CC(C)C([N+](=O)[O-])=C(NCc2ccc(Cl)nc2)N1CC` (stereo unspecified), the mortality at 500 µg/mL in the test with Aphis craccivora [1] worked out at 94.6%. Same read-out and setting: next, `CCN1C(NCc2ccc(Cl)nc2)=C([N+](=O)[O-])C(C)CC1OC(C)C` (stereo unspecified): 75%. In the case of `CCC1CC(OC)N(CC)C(NCc2ccc(Cl)nc2)=C1[N+](=O)[O-]` (stereo unspecified), in the test on Aphis craccivora [1], the mortality at 500 µg/mL was found to be 84.5%. Still for that read-out and setting: next, `CCCOC1CC(CC)C([N+](=O)[O-])=C(NCc2ccc(Cl)nc2)N1CC` (stereo unspecified): 93.4%. By LC50 is commonly meant the concentration that kills 50% of the test population. Regarding `COC1CC(C)C([N+](=O)[O-])=C2N(Cc3cnc(Cl)s3)CCN21` (stereo unspecified), in the test with Aphis craccivora [2], the 50% lethal concentration (LC50) is 190 µM. Also, the mortality at 500 µg/mL in the test on Aphis craccivora [1] was 100%. Turning to `C=CCOC1CC(C)C([N+](=O)[O-])=C(N(CC)Cc2ccc(Cl)nc2)N1C` (stereo unspecified), in the test on Aphis craccivora [1], the mortality at 500 µg/mL came to 19.5%. Turning to `COC1CCC([N+](=O)[O-])=C(N(C)Cc2ccc(Cl)nc2)N1C` (stereo unspecified), in the test with Aphis craccivora [1], the mortality at 500 µg/mL was 21.6%. Take `CCOC1CCC([N+](=O)[O-])=C(N(C)Cc2ccc(Cl)nc2)N1C` (stereo unspecified): in the test on Aphis craccivora [1], the mortality at 500 µg/mL was 23.3%. Turning to `CCCOC1CCC([N+](=O)[O-])=C(N(C)Cc2ccc(Cl)nc2)N1C` (stereo unspecified), in the test on Aphis craccivora [1], the mortality at 500 µg/mL was found to be 15.2%. As to `CC(C)OC1CCC([N+](=O)[O-])=C(N(C)Cc2ccc(Cl)nc2)N1C` (stereo unspecified), the mortality at 500 µg/mL in the test on Aphis craccivora [1] was 17.6%.

Regarding `C=CCOC1CCC([N+](=O)[O-])=C(N(C)Cc2ccc(Cl)nc2)N1C` (stereo unspecified), the mortality at 500 µg/mL in the test with Aphis craccivora [1] amounted to 15.8%. The same measure, in the same setting: next, `COC1CC(C)C([N+](=O)[O-])=C(N(C)Cc2ccc(Cl)nc2)N1C` (stereo unspecified): 23.4%; `CCOC1CC(C)C([N+](=O)[O-])=C(N(C)Cc2ccc(Cl)nc2)N1C` (stereo unspecified): 17.1%; `CCCOC1CC(C)C([N+](=O)[O-])=C(N(C)Cc2ccc(Cl)nc2)N1C` (stereo unspecified): 28.3%. As to `CC(C)OC1CC(C)C([N+](=O)[O-])=C(N(C)Cc2ccc(Cl)nc2)N1C` (stereo unspecified), the mortality at 500 µg/mL in the test with Aphis craccivora [1] came to 25.9%. Take `CCN(Cc1ccc(Cl)nc1)C1=C([N+](=O)[O-])CCC(O)N1C` (stereo unspecified): the mortality at 500 µg/mL in the test on Aphis craccivora [1] worked out at 16.2%. On the same count and under the same terms, the result for `CCN(Cc1ccc(Cl)nc1)C1=C([N+](=O)[O-])CCC(OC)N1C` (stereo unspecified) reads 24.3%; that for `CCCOC1CCC([N+](=O)[O-])=C(N(CC)Cc2ccc(Cl)nc2)N1C` (stereo unspecified), 23.7%; that for `CCN(Cc1ccc(Cl)nc1)C1=C([N+](=O)[O-])CCC(OC(C)C)N1C` (stereo unspecified), 15.3%. Consider `CCN(Cc1ccc(Cl)nc1)C1=C([N+](=O)[O-])C(C)CC(OC)N1C` (stereo unspecified), for which the mortality at 500 µg/mL with Aphis craccivora [1] was 27.6%. `CCOC1CC(C)C([N+](=O)[O-])=C(N(CC)Cc2ccc(Cl)nc2)N1C` (stereo unspecified): the Repellency with Aphis craccivora [3] turned out to be 66.4%. Besides, the mortality at 500 µg/mL with Aphis craccivora [1] stood at 31.8%.

On to `CCCOC1CC(C)C([N+](=O)[O-])=C(N(CC)Cc2ccc(Cl)nc2)N1C` (stereo unspecified), for which the mortality at 500 µg/mL with Aphis craccivora [1] turned out to be 27.2%. As for `CCN(Cc1ccc(Cl)nc1)C1=C([N+](=O)[O-])C(C)CC(OC(C)C)N1C` (stereo unspecified), the mortality at 500 µg/mL with Aphis craccivora [1] came out at 25.8%. With `CC(C)OC1CC(C)C([N+](=O)[O-])=C2N(Cc3ccc(Cl)nc3)CCN21` (stereo unspecified), the LC50 with Aphis craccivora [2] was 262 µM. In the test on Aphis craccivora [1], the mortality at 500 µg/mL came out at 100%. For `O=[N+]([O-])/N=C1\NCCN1Cc1ccc(Cl)nc1` [IMIDACLOPRID], in that order: 30.9 µM and 100%. `CCN(Cc1ccc(Cl)nc1)/C(=C/[N+](=O)[O-])NC` [NITENPYRAM] gave an LC95 in the test with Empoasca of 40 ppm.

For `CCCOC1CC(C)C([N+](=O)[O-])=C2N(Cc3ccc(Cl)nc3)CCN21` (stereo unspecified) [PAICHONGDING], the median lethal concentration (LC50) in the test with Aphis craccivora [2] was 91.8 µM. In the test on Aphis craccivora [1], the mortality at 500 µg/mL worked out at 100%.
